# Screening data: PubChem, several laboratories
# NLRP3 yeast inh: inhibitors of NALP3 inflammasome in yeast. inhibition, % at 10 µM. AID 2825. Yeast reconstituted NLRP3/ASC/caspase-1, beta-gal luminescence, 24 h. hit rate 0.39% among 330,000;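 active means inhibition of 50% or more; inactive means inhibition below 50%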;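 further: plate controls were induced DMSO wells for no effect and uninduced yeast grown without galactose for full effect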
# T cruzi inh: blocks replication of Trypanosoma cruzi; T. cruzi beta-gal in NIH3T3, luminescence, 90 h; hit rate 1.4% among 300,000; inhibition, % (test concentration not listed);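 active means mean inhibition across valid replicates above about 55%, limit read from the data; inconclusive means mean below that limit but half or more replicates reach it; inactive means mean below it, under half of replicates reach it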;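 further: signal also drops with host cell toxicity which is not excluded here; 0% = plate median of DMSO wells and 100% = zero luminescence signal; higher percent means less beta-gal luminescence so fewer parasites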
#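 System – NIH/3T3 host cells with β-galactosidase reporter T. cruzi · Doses – single 50 nL compound addition per well in DMSO · Reagent – 5000 T. cruzi trypomastigotes/well · Medium – Low-serum DMEM with 2% FBS · Timing – ≥90 h infection period, 3 h prior cell attachment · Evaluation – parasite load inhibition, % · Technique – GalScreen luminescence, 60 min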
# PolyA inhibitor: inhibitors of polyadenylation in S. cerevisiae | S. cerevisiae SKY197-pL101 polyadenylation reporter, beta-gal luminescence; efflux-impaired pdr1/pdr3 knockout yeast; score 100 = 6 SD above DMSO | activity score, % at 12 µM | hit rate 0.02% among 300,000;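 active means lowest replicate activity score at least 50, where 100 means six control SD above control mean; inconclusive means lowest score under 50 but half or more replicates reach 50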;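 further: yeast exposed to compound for 9 h at 30 °C; higher score means more reporter readthrough which indicates perturbed polyadenylation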
# NALP1 inh: blocks the NALP1 inflammasome reconstituted in yeast; S. cerevisiae NALP1/ASC/caspase-1 growth, X-gal OD620, 72 h; inhibition, % at 10 µM; hit rate 0.61% among 280,000; in the data active means inhibition mostly above about 24%, no sharp cut-off; inactive means mostly below about 32%
# L major viab: Leishmania major promastigote growth inhibition | AID 1063 | Leishmania major promastigotes, resazurin fluorescence viability | hit rate 9% among 200,000 | inhibition, % at 10 µM; in the data active means inhibition above about 50%;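 further: promastigotes grown with compound for 44 hours at 28 °C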
# Calb FLC: affects C. albicans growth with fluconazole | C. albicans CaCi-2 + fluconazole, Alamar Blue growth, 48 h | growth inhibition, % (concentration not given with the values) | hit rate 0.57% among 300,000 | AID 1979;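 active means growth inhibition above about 58% in most replicates, limit read from the data, passing the limit was not always enough; inconclusive means exactly half the replicates above a set limit; inactive means most replicates below a set limit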;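 further: all wells also contain fluconazole at 8 µg/ml as a sub-toxic cotreatment; 0% = median of DMSO wells and 100% = median of geldanamycin control wells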
# Starred values were filed as active, the others as inactive; ? = inconclusive; / = no result given. This is one part of a sample in which hits are shown more often than they occur.
SMILES,NLRP3 yeast inh,T cruzi inh,PolyA inhibitor,NALP1 inh,L major viab,Calb FLC
COc1ccc(NC(=O)CNC(=O)c2cccs2)cc1Cl,4.0,0.7,-19.4,3.9,0.5,-3.6
Cc1ccc(Cl)cc1N1CCN(S(=O)(=O)c2c(C)[nH]c(C)c2C(=O)N2CCCCC2)CC1,-6.1,-4.1,15.0,0.9,/,-2.7
COc1ccc2sc(N(CCCN(C)C)C(=O)c3ccc(S(=O)(=O)N4CCCc5ccccc54)cc3)nc2c1,35.9,61.8*,7.3,/,/,45.6
COc1ccc(C(=O)O/N=C(\N)Cc2ccc(Cl)c(Cl)c2)cc1OC,9.4,39.5,-4.1,28.6,81.0*,2.5
CC(C)N1CCc2c(sc(NC(=O)c3nc4ccccc4s3)c2C(N)=O)C1,46.9,7.0,-7.2,-21.7,24.2,119.3*
Cc1ccc2nc3c(cc2c1)c(C)nn3-c1ccccc1,35.2,-0.3,-7.8,17.5,/,-8.1
CC(C)C1C(C#N)=C(N)Oc2n[nH]c(-c3cccs3)c21 (configuration not stated),15.5,2.4,-12.5,-2.0,8.8,24.7
COc1ccc(NS(=O)(=O)c2cc(NC(=O)CNC(=O)c3cccc(OC)c3)ccc2C)cc1,9.2,-2.1,-5.9,24.3,61.0*,9.9
O=C1CC(C(=O)O)S/C(=N\NC(=O)c2ccc(F)cc2)N1 (configuration not stated),3.5,-14.6,-17.7,20.8,72.9*,-3.7
Cc1ccc(S(=O)(=O)NNC(=O)c2ccccc2-n2cccc2)cc1,-16.1,-14.5,14.6,10.6,/,4.3
Cc1ccc([N+](=O)[O-])cc1-c1ccc(/C=C(\C#N)c2[nH]nc(N)c2C#N)o1,/,/,/,16.7,74.6*,/
COc1ccc(/C=N/Nc2cc(C)nc3ccccc23)cc1,21.0,64.1*,7.9,-6.1,/,-11.7
CC(C)[C@H](Nc1ccc(S(=O)(=O)N2CCOCC2)cc1[N+](=O)[O-])C(=O)OCC(N)=O,20.4,-9.6,0.9,25.9,51.2*,-15.7
Cc1ccc2c(C)c(C(=O)N(Cc3ccccc3)C3CCS(=O)(=O)C3)oc2c1 (configuration not stated),-6.4,27.9,-4.0,-0.3,/,1.6
Cc1ccsc1/C=N/NC(=O)c1ccc([N+](=O)[O-])cc1,9.8,-10.2,-4.4,-8.0,3.6,-16.2
N#C/C(=C/c1ccc(N2CCCCC2)o1)c1cccc(F)c1,5.4,55.6*,9.1,-4.3,16.9,30.9
COc1cccc(/C=N/NC(N)=S)c1OCc1cccc(Cl)c1,27.6,?,-10.5,-7.8,69.9*,-60.3
Cc1c(Cl)c(=O)oc2cc(OCC(=O)NCc3cccs3)ccc12,2.4,9.0,2.8,35.4,62.3*,-11.5
C=CCSc1nnc(NC(=O)c2c(CC)noc2C)s1,4.9,3.0,-18.9,/,/,28.3
COc1ccc(NC(=O)Cc2ccc(C)cc2)c([N+](=O)[O-])c1,/,2.7,10.4,3.5,90.7*,-21.1
CCCn1c(=O)c2ccccc2n2c(SCC(=O)c3ccccc3)nnc12,16.8,17.6,-0.4,9.9,12.4,8.9
COc1ccc(S(=O)(=O)N2CCCCCC2)cc1C(=O)N(C)Cc1ccc(C(C)(C)C)cc1,9.8,27.9,14.3,9.9,/,3.6
Cc1ccc(O)c(/C=N/NC(=O)CN2CCCC2)c1,19.8,-3.5,-15.2,-6.7,/,-0.5
CCOC(=O)C1(CCOc2ccccc2)CCN(Cc2ccccc2O)CC1,/,28.7,-2.4,/,/,-5.2
CCOc1ccc(S(=O)(=O)NCc2cccnc2)c2ccccc12,8.8,2.8,19.3,34.0,/,8.4
SMILES,NLRP3 yeast inh,T cruzi inh,PolyA inhibitor,NALP1 inh,L major viab,Calb FLC
CCN(CCCNC(=O)CCCOc1cc(=O)n(C)c2ccccc12)Cc1ccccc1,12.0,55.1*,-28.6,13.3,86.3*,0.1
Cc1cc(C)nc(SCc2ccc(F)cc2)n1,2.0,-11.3,-2.8,-5.5,-6.2,-36.9
COc1ccc(N2CCN(CC(O)COc3cc(C)ccc3C)CC2)cc1 (configuration not stated),29.0,-2.3,-16.7,27.6,/,2.3
COc1cccc(CC2(CO)CCCN(Cc3sc(N4CCCC4)nc3Cl)C2)c1 (configuration not stated),12.3,55.1*,10.3,10.5,8.2,-14.1
CCOC(=O)c1nnc(-c2ccccc2)nc1Sc1ccccc1Cl,17.7,12.6,-30.5,3.9,19.8,21.7
O=c1c2ccccc2nc2n1C(CSCc1ccc(Cl)cc1)CS2 (configuration not stated),5.5,-2.3,-11.7,36.2,59.5*,-0.3
CN(C)CC(C)(C)NS(=O)(=O)c1ccc(Cl)cc1,14.9,-6.5,11.9,16.8,-5.1,-6.7
CN1CCN(Cc2cc(Cl)c3cccnc3c2OC(=O)c2cccs2)CC1,5.8,4.6,40.9,29.4,27.2,2.4
Fc1ccc(NC(=S)N2CCn3cccc3C2c2cccnc2)cc1 (configuration not stated),16.3,71.1*,-8.4,-1.9,91.1*,-33.8
CNC(=O)C1CC(=O)N(CCc2ccc(OC)c(OC)c2)C(=Nc2ccc(F)cc2)S1 (configuration not stated),1.9,-7.6,-8.7,-9.6,-0.9,-4.9
CCN1CCN(CCNC(=O)c2ccc(/C=C3\Sc4ccccc4N(Cc4ccccc4F)C3=O)cc2)CC1,8.2,60.0*,-18.1,13.7,100.4*,44.2
COc1ccc(S(=O)(=O)N2CCCCCC2)cc1N(C)S(=O)(=O)c1ccc(Cl)cc1,0.0,64.3*,20.3,1.6,23.8,4.7
O=[N+]([O-])c1ccccc1N/N=C/c1c[nH]c2ccccc12,36.8,-7.4,-56.7,-6.8,1.1,6.2
COc1ccc(NC(=O)CN(C)C(=O)c2ccccc2OC)cc1,/,-8.7,-9.9,5.9,/,-2.3
Cn1nc(C(F)(F)F)cc1-c1ccc(S(N)(=O)=O)s1,-2.3,-9.6,23.7,4.7,/,16.9
CCOC(=O)c1nc(NCc2ccccc2F)c2ccccc2n1,9.2,11.0,7.9,10.3,49.9,13.0
CCOc1ccc(OCCNC2CCCC2)cc1,7.0,4.1,11.5,26.5,83.8*,-14.1
CC1(C)CC(=O)C2=C(C1)N1C(=C(C#N)C2c2ccc(Cl)cc2)N=C(N)c2ccccc21 (configuration not stated),7.3,44.2,-5.1,15.7,66.0*,64.2
O=[N+]([O-])c1ccccc1Nc1c2ccccc2nc2ccccc12,0.7,-4.4,-17.5,-3.9,17.0,39.8
Cc1ccc(OCCOCCOc2cccc3cccnc23)c(Br)c1,14.7,27.6,-18.4,38.1,-1.0,-2.3
